Source: ChEMBL document CHEMBL4808175 (J Med Chem, 2021)
Active and inactive are the calls of the source. The rule behind the calls is not given here.

How the values were obtained:
[1] = molecular target: T1, cGMP-specific 3',5'-cyclic phosphodiesterase (Homo sapiens, UniProt O76074); assay: Inhibition of recombinant full length GST-tagged PDE5A1 (unknown origin) expressed in baculovirus infected Sf9 insect cells using TAMRA-cGMP as substrate incubated for 1.5 hrs by IMAP-FP assay
[2] = molecular target: T2, Dual specificity calcium/calmodulin-dependent 3',5'-cyclic nucleotide phosphodiesterase 1A (Homo sapiens, UniProt P54750); assay: Inhibition of recombinant full length GST-tagged PDE1A (unknown origin) expressed in baculovirus infected Sf9 insect cells using FAM-cAMP as substrate incubated for 1.5 hrs by IMAP-FP assay
T2 sequence (P54750 whole entry): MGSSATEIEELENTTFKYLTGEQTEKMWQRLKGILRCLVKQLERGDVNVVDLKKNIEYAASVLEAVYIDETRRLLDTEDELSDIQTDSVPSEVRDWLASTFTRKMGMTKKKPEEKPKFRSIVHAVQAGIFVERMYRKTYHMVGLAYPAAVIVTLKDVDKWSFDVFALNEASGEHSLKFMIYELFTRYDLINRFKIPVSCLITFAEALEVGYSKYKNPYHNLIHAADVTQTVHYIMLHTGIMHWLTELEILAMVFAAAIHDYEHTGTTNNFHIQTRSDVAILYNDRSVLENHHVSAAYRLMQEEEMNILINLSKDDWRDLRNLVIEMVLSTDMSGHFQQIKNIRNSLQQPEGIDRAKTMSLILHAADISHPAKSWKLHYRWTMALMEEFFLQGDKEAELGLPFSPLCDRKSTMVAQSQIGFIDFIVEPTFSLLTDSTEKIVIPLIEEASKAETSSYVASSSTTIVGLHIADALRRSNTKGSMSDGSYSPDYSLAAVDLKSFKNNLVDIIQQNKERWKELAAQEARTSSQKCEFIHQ
How it was run: (§1)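 PDE enzymes incubated with compound or vehicle and 50 nM TAMRA-cGMP or FAM-cAMP substrate for 1.5 h at 30 °C. Activity read by IMAP fluorescence polarization. IC50 from 10 concentrations, at least two replicates each, fitted by four-parameter logistic. Dose–response repeated at least twice; mean of at least two experiments.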

[3] = molecular target: T2, Dual specificity calcium/calmodulin-dependent 3',5'-cyclic nucleotide phosphodiesterase 1A; assay: Inhibition of recombinant full length GST-tagged PDE1A (unknown origin) expressed in baculovirus infected Sf9 insect cells using TAMRA-cGMP as substrate incubated for 1.5 hrs by IMAP-FP assay; how it was run: as §1
[4] = molecular target: T3, cGMP-inhibited 3',5'-cyclic phosphodiesterase 3A (Homo sapiens, UniProt Q14432); assay: Inhibition of recombinant GST-tagged PDE3A (669 to end residues) (unknown origin) expressed in baculovirus infected Sf9 insect cells using FAM-cAMP as substrate incubated for 1.5 hrs by IMAP-FP assay; how it was run: as §1
T3 sequence (Q14432 whole entry): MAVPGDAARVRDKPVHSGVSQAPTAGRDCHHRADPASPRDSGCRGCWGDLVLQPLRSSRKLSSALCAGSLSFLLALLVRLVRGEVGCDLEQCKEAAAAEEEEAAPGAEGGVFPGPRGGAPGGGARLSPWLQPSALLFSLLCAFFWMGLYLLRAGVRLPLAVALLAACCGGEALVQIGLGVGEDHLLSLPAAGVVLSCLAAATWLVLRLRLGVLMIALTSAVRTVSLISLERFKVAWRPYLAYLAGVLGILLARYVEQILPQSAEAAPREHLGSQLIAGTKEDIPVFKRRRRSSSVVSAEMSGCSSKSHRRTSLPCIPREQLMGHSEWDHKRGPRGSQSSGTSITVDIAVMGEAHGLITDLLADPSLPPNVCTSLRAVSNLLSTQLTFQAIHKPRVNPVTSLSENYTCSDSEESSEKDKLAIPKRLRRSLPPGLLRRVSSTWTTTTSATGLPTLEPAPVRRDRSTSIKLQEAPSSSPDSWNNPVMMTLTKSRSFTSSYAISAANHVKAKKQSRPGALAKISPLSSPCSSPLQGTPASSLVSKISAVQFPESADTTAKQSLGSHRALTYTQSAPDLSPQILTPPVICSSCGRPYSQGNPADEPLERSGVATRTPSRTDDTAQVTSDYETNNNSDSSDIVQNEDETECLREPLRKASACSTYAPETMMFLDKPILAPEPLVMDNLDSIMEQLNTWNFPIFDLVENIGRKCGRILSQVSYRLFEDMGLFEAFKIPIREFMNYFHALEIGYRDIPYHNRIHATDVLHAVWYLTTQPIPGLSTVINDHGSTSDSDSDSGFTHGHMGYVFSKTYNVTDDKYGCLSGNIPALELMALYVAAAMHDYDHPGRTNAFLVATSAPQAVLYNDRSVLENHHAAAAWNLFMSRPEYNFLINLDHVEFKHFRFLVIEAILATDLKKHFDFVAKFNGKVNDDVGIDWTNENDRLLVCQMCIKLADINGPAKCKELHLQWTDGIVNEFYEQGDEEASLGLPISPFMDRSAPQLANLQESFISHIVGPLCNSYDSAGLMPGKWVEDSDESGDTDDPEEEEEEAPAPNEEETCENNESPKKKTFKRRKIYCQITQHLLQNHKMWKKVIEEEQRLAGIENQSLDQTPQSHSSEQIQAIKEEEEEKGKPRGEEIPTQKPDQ

[5] = molecular target: T3, cGMP-inhibited 3',5'-cyclic phosphodiesterase 3A; assay: Inhibition of recombinant GST-tagged PDE3A (669 to end residues) (unknown origin) expressed in baculovirus infected Sf9 insect cells using TAMRA-cGMP as substrate incubated for 1.5 hrs by IMAP-FP assay; how it was run: as §1
[6] = molecular target: 3',5'-cyclic-AMP phosphodiesterase 4B (Homo sapiens, UniProt Q07343); assay: Inhibition of recombinant full length GST-tagged PDE4B2 (unknown origin) expressed in baculovirus infected Sf9 insect cells using FAM-cAMP as substrate incubated for 1.5 hrs by IMAP-FP assay; how it was run: as §1
Chain of 3',5'-cyclic-AMP phosphodiesterase 4B (Q07343 whole entry): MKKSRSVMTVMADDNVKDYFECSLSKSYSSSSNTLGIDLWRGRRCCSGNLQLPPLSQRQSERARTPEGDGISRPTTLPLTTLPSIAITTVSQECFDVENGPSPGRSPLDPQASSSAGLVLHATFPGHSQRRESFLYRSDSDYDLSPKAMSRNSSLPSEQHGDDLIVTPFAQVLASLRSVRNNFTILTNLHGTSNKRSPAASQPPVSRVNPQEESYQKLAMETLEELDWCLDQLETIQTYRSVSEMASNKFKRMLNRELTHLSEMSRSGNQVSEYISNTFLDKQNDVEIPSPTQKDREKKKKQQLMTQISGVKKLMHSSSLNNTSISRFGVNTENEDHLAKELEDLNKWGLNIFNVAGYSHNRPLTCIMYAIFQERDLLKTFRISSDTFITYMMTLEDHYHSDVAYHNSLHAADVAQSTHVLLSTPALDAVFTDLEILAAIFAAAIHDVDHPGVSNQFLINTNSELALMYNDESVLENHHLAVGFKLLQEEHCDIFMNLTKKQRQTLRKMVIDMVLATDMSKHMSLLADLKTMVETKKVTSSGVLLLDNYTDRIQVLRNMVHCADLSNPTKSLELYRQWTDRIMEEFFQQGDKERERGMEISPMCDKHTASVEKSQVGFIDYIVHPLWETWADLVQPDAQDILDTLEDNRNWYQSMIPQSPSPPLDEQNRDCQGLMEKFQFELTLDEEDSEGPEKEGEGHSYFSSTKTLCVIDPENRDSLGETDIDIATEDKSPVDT

[7] = molecular target: T4, Cone cGMP-specific 3',5'-cyclic phosphodiesterase subunit alpha' (Homo sapiens, UniProt P51160); assay: Inhibition of recombinant full length GST-tagged PDE6C (unknown origin) expressed in baculovirus infected Sf9 insect cells using TAMRA-cGMP as substrate incubated for 1.5 hrs by IMAP-FP assay; how it was run: as §1
T4 sequence (P51160 whole entry): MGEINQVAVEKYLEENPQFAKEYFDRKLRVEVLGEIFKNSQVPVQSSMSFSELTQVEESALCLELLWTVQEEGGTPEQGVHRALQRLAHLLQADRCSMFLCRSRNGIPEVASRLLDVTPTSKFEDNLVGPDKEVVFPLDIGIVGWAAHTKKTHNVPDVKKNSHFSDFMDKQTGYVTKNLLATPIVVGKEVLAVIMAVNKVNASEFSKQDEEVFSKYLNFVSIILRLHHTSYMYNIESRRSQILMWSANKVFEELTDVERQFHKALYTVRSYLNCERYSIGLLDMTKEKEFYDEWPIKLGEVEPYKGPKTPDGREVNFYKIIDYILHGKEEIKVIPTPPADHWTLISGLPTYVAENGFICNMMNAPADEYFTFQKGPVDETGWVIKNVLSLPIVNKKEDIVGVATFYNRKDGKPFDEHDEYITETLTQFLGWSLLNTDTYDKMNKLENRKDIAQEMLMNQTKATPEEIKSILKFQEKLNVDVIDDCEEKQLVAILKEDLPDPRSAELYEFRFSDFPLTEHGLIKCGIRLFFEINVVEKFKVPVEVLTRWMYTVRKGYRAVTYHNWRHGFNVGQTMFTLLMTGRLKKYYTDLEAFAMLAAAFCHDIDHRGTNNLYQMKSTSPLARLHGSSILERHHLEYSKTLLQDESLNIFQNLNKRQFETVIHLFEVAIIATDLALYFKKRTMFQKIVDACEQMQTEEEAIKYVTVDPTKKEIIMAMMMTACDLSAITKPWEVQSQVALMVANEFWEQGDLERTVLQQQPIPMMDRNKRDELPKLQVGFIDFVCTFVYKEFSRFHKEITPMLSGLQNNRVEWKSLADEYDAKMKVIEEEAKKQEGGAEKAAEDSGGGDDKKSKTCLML

[8] = molecular target: High affinity 3',5'-cyclic-AMP phosphodiesterase 7A (Homo sapiens, UniProt Q13946); assay: Inhibition of recombinant GST-tagged PDE7A (122 to end residues) (unknown origin) expressed in baculovirus infected Sf9 insect cells using FAM-cAMP as substrate incubated for 1.5 hrs by IMAP-FP assay; how it was run: as §1
Chain of High affinity 3',5'-cyclic-AMP phosphodiesterase 7A (Q13946 whole entry): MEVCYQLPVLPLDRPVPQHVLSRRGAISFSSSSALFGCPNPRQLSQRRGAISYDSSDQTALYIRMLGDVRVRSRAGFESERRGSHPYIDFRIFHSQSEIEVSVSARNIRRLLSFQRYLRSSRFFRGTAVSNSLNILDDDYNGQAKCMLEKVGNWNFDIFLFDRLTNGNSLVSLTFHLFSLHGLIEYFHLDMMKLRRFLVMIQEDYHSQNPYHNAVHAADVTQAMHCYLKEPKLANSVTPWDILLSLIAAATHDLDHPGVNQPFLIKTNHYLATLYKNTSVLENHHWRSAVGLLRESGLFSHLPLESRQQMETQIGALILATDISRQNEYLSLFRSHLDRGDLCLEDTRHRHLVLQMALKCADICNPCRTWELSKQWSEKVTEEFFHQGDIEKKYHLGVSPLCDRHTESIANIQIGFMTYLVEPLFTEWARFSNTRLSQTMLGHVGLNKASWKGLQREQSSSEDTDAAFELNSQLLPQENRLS

[9] = molecular target: High affinity cAMP-specific and IBMX-insensitive 3',5'-cyclic phosphodiesterase 8A (Homo sapiens, UniProt O60658); assay: Inhibition of recombinant GST-tagged full length PDE8A1 (unknown origin) expressed in baculovirus infected Sf9 insect cells using FAM-cAMP as substrate incubated for 1.5 hrs by IMAP-FP assay; how it was run: as §1
[10] = molecular target: Dual 3',5'-cyclic-AMP and -GMP phosphodiesterase 11A (Homo sapiens, UniProt Q9HCR9); assay: Inhibition of recombinant GST-tagged full length PDE11A4 (unknown origin) expressed in baculovirus infected Sf9 insect cells using FAM-cAMP as substrate incubated for 1.5 hrs by IMAP-FP assay; how it was run: as §1
Chain of Dual 3',5'-cyclic-AMP and -GMP phosphodiesterase 11A (Q9HCR9 whole entry): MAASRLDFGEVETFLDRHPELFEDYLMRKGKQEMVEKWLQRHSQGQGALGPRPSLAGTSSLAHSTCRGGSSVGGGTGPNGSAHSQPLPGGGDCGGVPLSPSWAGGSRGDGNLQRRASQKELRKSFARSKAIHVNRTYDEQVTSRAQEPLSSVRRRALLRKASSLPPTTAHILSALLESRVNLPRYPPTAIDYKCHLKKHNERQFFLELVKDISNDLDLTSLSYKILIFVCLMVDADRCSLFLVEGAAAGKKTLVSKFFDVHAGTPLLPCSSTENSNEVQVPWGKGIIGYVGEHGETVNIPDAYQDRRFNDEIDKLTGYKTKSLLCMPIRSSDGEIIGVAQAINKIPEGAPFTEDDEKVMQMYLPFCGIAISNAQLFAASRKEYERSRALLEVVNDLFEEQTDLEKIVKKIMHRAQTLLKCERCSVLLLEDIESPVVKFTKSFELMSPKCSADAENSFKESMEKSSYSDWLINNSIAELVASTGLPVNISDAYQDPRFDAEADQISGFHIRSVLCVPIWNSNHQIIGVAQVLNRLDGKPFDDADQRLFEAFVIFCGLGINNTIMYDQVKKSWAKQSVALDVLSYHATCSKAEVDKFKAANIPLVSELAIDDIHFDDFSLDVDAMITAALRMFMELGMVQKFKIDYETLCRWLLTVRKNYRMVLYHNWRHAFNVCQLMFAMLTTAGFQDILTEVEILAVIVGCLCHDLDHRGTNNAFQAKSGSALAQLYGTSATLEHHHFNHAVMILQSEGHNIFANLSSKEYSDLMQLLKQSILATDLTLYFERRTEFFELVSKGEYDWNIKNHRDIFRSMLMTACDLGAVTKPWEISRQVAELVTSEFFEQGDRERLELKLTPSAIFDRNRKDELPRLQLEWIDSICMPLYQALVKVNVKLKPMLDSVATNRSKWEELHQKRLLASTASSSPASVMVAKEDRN

[11] = species: Homo sapiens; assay: Selectivity ratio of IC50 for recombinant full length GST-tagged PDE6C (unknown origin) expressed in baculovirus infected Sf9 insect cells to IC50 for recombinant full length GST-tagged PDE5A1 (unknown origin) expressed in baculovirus infected Sf9 insect cells using TAMRA-cGMP as substrate incubated for 1.5 hrs by IMAP-FP assay using TAMRA-cGMP as substrate incubated for 1.5 hrs by IMAP-FP assay
[12] = molecular target: T4, Cone cGMP-specific 3',5'-cyclic phosphodiesterase subunit alpha'; assay: Inhibition of recombinant full length GST-tagged PDE6C (unknown origin) expressed in baculovirus infected Sf9 insect cells at 15 uM using TAMRA-cGMP as substrate incubated for 1.5 hrs by IMAP-FP assay relative to control
How it was run: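 PDE6 activity measured at a single 15 μM compound concentration with TAMRA-cGMP substrate. Incubated 1.5 h at 30 °C and read by IMAP fluorescence polarization; percent inhibition relative to control.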

[13] = molecular target: T1, cGMP-specific 3',5'-cyclic phosphodiesterase; assay: Competitive inhibition of recombinant 6His-tagged PDE5A1 catalytic domain (unknown origin) expressed in Escherichia coli assessed as increase in apparent Km up to 40 nM using varying levels TAMRA-cGMP or FAM-cAMP as substrate; details: dose nM <=40
[14] = molecular target: T1, cGMP-specific 3',5'-cyclic phosphodiesterase; assay: Inhibition of PDE5A in HEK293 cells stably transfected with cGMP biosensor assessed as increase in SNP-induced intracellular cGMP level measured after 90 mins by luminescence assay; type: cell-based
[15] = Tmax in C57BL/6N mouse at 150 mg/kg, po administered as single dose measured up to 8 hrs by LC-MS/MS analysis; type: ADME, organism-based; details: in vivo
[16] = Cmax in C57BL/6N mouse at 150 mg/kg, po administered as single dose measured up to 8 hrs by LC-MS/MS analysis; type: ADME, organism-based; design: route oral, dose 150 mg/kg, time <=8; details: in vivo
[17] = Observed AUC (0 to infinity) in C57BL/6N mouse at 150 mg/kg, po administered as single dose measured up to 8 hrs by LC-MS/MS analysis; type: ADME, organism-based; design: route oral, dose 150 mg/kg, time <=8; details: in vivo
[18] = Observed volume of distribution in C57BL/6N mouse at 150 mg/kg, po administered as single dose measured up to 8 hrs by LC-MS/MS analysis; type: ADME, organism-based; details: in vivo
[19] = Toxicity in athymic nude-Foxn1nu mouse assessed as body weight gain at 50 to 150 mg/kg, po bid for 28 days; type: organism-based; details: in vivo, 672 h, dose 50-150 mg/kg, time 28 day
How it was run: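 Female athymic nude-Foxn1nu mice, 8–9 weeks, 18–24 g, n=4 per group. Oral gavage at 50, 100 or 150 mg/kg twice daily, or vehicle, for 28 days. Formulation ethanol/water/Maalox (7:3:90, v/v/v). Toxicity signs monitored daily. Body weight recorded daily in week 1, then twice weekly, as percent change from starting weight.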

[20] = Toxicity in athymic nude-Foxn1nu mouse assessed as effect on liver at 50 to 150 mg/kg, po bid for 28 days; type: organism-based; details: in vivo, 672 h, dose 50-150 mg/kg, time 28 day
[21] = Toxicity in athymic nude-Foxn1nu mouse assessed as effect on spleen at 50 to 150 mg/kg, po bid for 28 days; type: organism-based; details: in vivo, 672 h, dose 50-150 mg/kg, time 28 day
[22] = Toxicity in athymic nude-Foxn1nu mouse assessed as effect on kidney at 50 to 150 mg/kg, po bid for 28 days; type: organism-based; details: in vivo, 672 h, dose 50-150 mg/kg, time 28 day
[23] = Half life in C57BL/6N mouse at 150 mg/kg, po administered as single dose measured up to 8 hrs by LC-MS/MS analysis; type: ADME, organism-based; details: in vivo
[24] = human, microsomes, 1 h, 1 µM
[25] = molecular target: High affinity cGMP-specific 3',5'-cyclic phosphodiesterase 9A (Homo sapiens, UniProt O76083); assay: Inhibition of recombinant GST-tagged full length PDE9A2 (unknown origin) expressed in baculovirus infected Sf9 insect cells using substrate incubated for 1.5 hrs by IMAP-FP assay

- IC50 [1]: 0.001 µM
- IC50 [2]: > 10 µM
- IC50 [3]: > 10 µM
- IC50 [4]: > 10 µM
- IC50 [5]: > 10 µM
- IC50 [6]: > 10 µM
- IC50 [7]: > 10 µM
- IC50 [8]: > 10 µM
- IC50 [9]: > 10 µM
- IC50 [10]: > 10 µM
- inhibition [12]: 50%
- inhibition [13]: Active
- EC50 [14]: 6.7 µM
- Tmax [15]: 2 h
- Cmax [16]: 4000 ng/mL
- AUC(0-inf) [17]: 16200 ng·h/mL
- Vd [18]: 625 mL
- half-life [23]: 2.33 h
- t1/2 [24]: 0.367 h
- IC50 [25]: > 10 µM
Compound: COc1c(F)cc(C2CC(C(C)(C)C)=NN2c2ccc(C(=O)N3CCN(C)CC3)cc2)cc1F (stereo not given)
- Ratio IC50 [11]: > 10000
- Activity [19]: Non-Toxic
- Activity [20]: Non-Toxic
- Activity [21]: Non-Toxic
- Activity [22]: Non-Toxic
